Experimental data pooled from the literature.
Target: Aurora kinase C (AURKC, Homo sapiens, UniProt Q9UQB9)
One construct used (Q9UQB9 1-309): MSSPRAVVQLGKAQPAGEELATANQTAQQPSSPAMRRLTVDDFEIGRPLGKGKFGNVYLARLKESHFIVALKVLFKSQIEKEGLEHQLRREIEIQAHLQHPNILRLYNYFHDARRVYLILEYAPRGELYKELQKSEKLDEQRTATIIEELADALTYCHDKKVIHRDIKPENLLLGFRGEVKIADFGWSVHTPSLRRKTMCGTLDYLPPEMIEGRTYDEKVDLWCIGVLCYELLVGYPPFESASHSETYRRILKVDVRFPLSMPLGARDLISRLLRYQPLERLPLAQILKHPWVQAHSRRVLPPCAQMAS

| Compound | test | conditions | remaining binding [%] |
| --- | --- | --- | --- |
| CCN1CCN(Cc2ccc(C(=O)Nc3ccc(C)c(Oc4ccc5c(c4)CC(=O)N5)c3)cc2C(F)(F)F)CC1 | binding, competition with immobilised ligand | 1 µM | 91 |
| N[C@H]1CCN(c2nccc(-c3cnn4ncccc34)n2)C1 | binding | 1 µM | 97 |
| CNC(=O)[C@@H]1CC[C@@H](n2c(-c3ccc4cnccc4c3)nc3ccc(C(=O)NCc4cccc(C(N)=O)c4)cc32)C1 | binding, competition with immobilised ligand | 1 µM | 100 |
| C[C@H]1CCN(c2nccc(-c3cnn4ncccc34)n2)C1 | binding | 1 µM | 95 |
| C=CC(=O)N1CCC(C(=O)NCC(=O)N2CCN(c3nc(-c4cnc(N)nc4C(F)F)nc(N4CCOCC4)n3)CC2)CC1 | binding, competition with immobilised ligand | 1 µM | 100 |
| O=C(Nc1cccnn1)N1CCC(=Cc2cccc(Oc3ccc(C(F)(F)F)cn3)c2)CC1 | cell-free assay, competition with immobilised ligand | 1 µM | 100 |
| O=C(c1ccc(Nc2ncc(Cl)c(-c3ccc(Cl)s3)n2)cc1)N1CCC(N2CCCC2)CC1 | binding, competition with immobilised ligand | 1 µM | 2.8 |
| Nc1ncc2c(n1)-c1c([nH]c3ccc(C#CC4CC4)cc13)CCCC2 | binding, competition with immobilised ligand | 1 µM | 86 |
| F[C@@H]1CCN(c2nccc(-c3cnn4ncccc34)n2)C1 | binding | 1 µM | 100 |
| O=C(c1ccc(Nc2nccc(-c3cc4ccccc4s3)n2)cc1)N1CCC(N2CCCC2)CC1 | binding, competition with immobilised ligand | 1 µM | 30 |
| CN(C)c1nccc(-c2cnc3ncccn23)n1 | binding | 1 µM | 100 |
| C[C@@H](c1ccc(-n2cnc3c(N)ncnc32)cc1)N1CCc2nn(C)c(Cc3ccccc3)c2C1=O | binding, competition with immobilised ligand | 0.1 µM | 79 |
| CO[C@@H](C)c1c(Nc2ccc([C@H](N(C)C(=O)C3CCS(=O)(=O)CC3)C(F)(F)F)cc2)cnc2cc(Cl)nn12 | cell-free assay, competition with immobilised ligand | 1 µM | 77 |
| O=C(NCCCN1CCOCC1)c1ccc(Nc2nccc(-c3cc4ccccc4s3)n2)cc1 | binding, competition with immobilised ligand | 1 µM | 32 |
| O=C(NC[C@@H]1[C@H]2CN(C(=O)OCc3cc(C(F)(F)F)cc(C(F)(F)F)c3)C[C@@H]12)c1ccc2[nH]nnc2c1 | cell-free assay, competition with immobilised ligand | 1 µM | 91 |
| COc1ccnn2ncc(-c3ccnc(N(C)C)n3)c12 | binding | 1 µM | 100 |
| CS(=O)(=O)c1cc(C2(NC(=O)c3cncc4c3cnn4-c3ccc(F)cc3)CC2)ccn1 | cell-free assay, competition with immobilised ligand | 1 µM | 100 |
| O=C(NCC1CCOCC1)c1n[nH]cc1NC(=O)c1c(F)cccc1F | binding, competition with immobilised ligand | 1 µM | 79 |
| COc1ccc2c(O[C@@H]3C[C@H]4C(=O)N[C@]5(C(=O)O)CC5/C=C\CCCCC[C@H](NC(=O)OC5CCCC5)C(=O)N4C3)cc(-c3csc(NC(=O)C(C)C)n3)nc2c1C (stereo partly shown) | cell-free assay, competition with immobilised ligand | 1 µM | 96 |
| COc1cnc(Nc2cccc(S(N)(=O)=O)c2)nc1N1CCN(c2ccccc2)CC1 | binding, competition with immobilised ligand | 1 µM | 84 |
| CN(C)c1ncc(F)c(-c2cnn3ncccc23)n1 | binding | 1 µM | 100 |
| O=C(O)[C@@H]1[C@@H](Cn2nnc3ccccc3c2=O)CC[C@H]1C(=O)c1ccc(OCCC2CCOCC2)cc1 | cell-free assay, competition with immobilised ligand | 1 µM | 100 |
